This passage reports IC50 results from ChEMBL document CHEMBL1165947, “Synthesis and antitumor activity of 2,5-bis(3'-indolyl)-furans and 3,5-bis(3'-indolyl)-isoxazoles, nortopsentin analogues” (Bioorg Med Chem, 2010).

In brackets after ≈: the same amount, converted by molar mass.

What all share (type): functional, cell-based
The nature of assay [1]: Cytotoxicity against human LXFA 526L cells after 4 days by modified propidium iodide staining-based fluorescence assay. The conditions noted are these: 96 h. In a few lines: (§1)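 Cells cultured in RPMI 1640 with 10% fetal calf serum and 0.1 mg/mL gentamicin at 37 °C, 5% CO2. Cells from exponential cultures were trypsinized and plated at 4.000-20.000 cells/well by line. After 24 h recovery, compounds were added at five log-spaced concentrations (highest 100 μg/mL) for 4 days. Proliferation was read as DNA content with aqueous propidium iodide (7 μg/ml), fluorescence ex 530/em 620 nm. Points were run in triplicate.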

A further assay deals with MCF7. The assay is described as follows: Cytotoxicity against human MCF7 cells after 4 days by modified propidium iodide staining-based fluorescence assay. The conditions noted are these: MCF7, 96 h. In a few lines: as §1
A further assay concerns A549. Description: Cytotoxicity against human A549 cells after 4 days by modified propidium iodide staining-based fluorescence assay. The conditions noted are these: A549, 96 h. In a few lines: as §1
The next assay relates to OVCAR-3. The assay is described as follows: Cytotoxicity against human OVCAR-3 cells after 4 days by modified propidium iodide staining-based fluorescence assay. The conditions noted are these: OVCAR-3, 96 h. In a few lines: as §1
Assay [2] in a line: Cytotoxicity against human MEXF 462NL cells after 4 days by modified propidium iodide staining-based fluorescence assay. The conditions noted are these: 96 h. In a few lines: as §1
Another assay has as its system HCT-116. Description: Cytotoxicity against human HCT116 cells after 4 days by modified propidium iodide staining-based fluorescence assay. The conditions noted are these: HCT-116, 96 h. In a few lines:
as §1

For the next assay, the system named is SF-268. Description: Cytotoxicity against human SF268 cells after 4 days by modified propidium iodide staining-based fluorescence assay. The conditions noted are these: SF-268, 96 h. In a few lines: as §1
The nature of assay [3]: Cytotoxicity against human UXF 1138L cells after 4 days by modified propidium iodide staining-based fluorescence assay. The conditions noted are these: 96 h. In a few lines: as §1
The nature of assay [4]: Cytotoxicity against human MEXF 276L cells after 4 days by modified propidium iodide staining-based fluorescence assay. The conditions noted are these: MEXF276L, 96 h. In a few lines: as §1
The nature of assay [5]: Cytotoxicity against human 1781L cells after 4 days by modified propidium iodide staining-based fluorescence assay. The conditions noted are these: 96 h. In a few lines: as §1
For a further assay, the system named is HT-29. Description: Cytotoxicity against human HT-29 cells after 4 days by modified propidium iodide staining-based fluorescence assay. The conditions noted are these: HT-29, 96 h. In a few lines:
as §1

For the next assay, the system named is NCI-H460. The assay is described as follows: Cytotoxicity against human H460 cells after 4 days by modified propidium iodide staining-based fluorescence assay. The conditions noted are these: NCI-H460, 96 h. In a few lines:
as §1

Assay [6] in a line: Cytotoxicity against human 899L cells after 4 days by modified propidium iodide staining-based fluorescence assay. The conditions noted are these: 96 h. In a few lines: as §1
A short description of assay [7]: Cytotoxicity against human MEXF 520L cells after 4 days by modified propidium iodide staining-based fluorescence assay. The conditions noted are these: 96 h. In a few lines:
as §1

Assay [8] is described as follows: Cytotoxicity against human RXF 486L cells after 4 days by modified propidium iodide staining-based fluorescence assay. The conditions noted are these: 96 h. In a few lines: as §1
In another assay the test system is DU-145. The assay is described as follows: Cytotoxicity against human DU145 cells after 4 days by modified propidium iodide staining-based fluorescence assay. The conditions noted are these: DU-145, 96 h. In a few lines: as §1
Assay [9] in a line: Cytotoxicity against human MAXF 401NL cells after 4 days by modified propidium iodide staining-based fluorescence assay. The conditions noted are these: 96 h. In a few lines: as §1
Assay [10] is described as follows: Cytotoxicity against human LXFA 629L cells after 4 days by modified propidium iodide staining-based fluorescence assay. The conditions noted are these: 96 h. In a few lines: as §1
Assay [11] in a line: Cytotoxicity against human 1752L cells after 4 days by modified propidium iodide staining-based fluorescence assay. The conditions noted are these: 96 h. In a few lines: as §1
A short description of assay [12]: Cytotoxicity against human GXF251L cells after 4 days by modified propidium iodide staining-based fluorescence assay. The conditions noted are these: GXF 251L, 96 h. In a few lines:
as §1

The test system of another assay is LNCaP. Description: Cytotoxicity against human LNCAP cells after 4 days by modified propidium iodide staining-based fluorescence assay. The conditions noted are these: 96 h. In a few lines: as §1
Assay [13] is described as follows: Cytotoxicity against human 1657L cells after 4 days by modified propidium iodide staining-based fluorescence assay. The conditions noted are these: 96 h. In a few lines:
as §1

The nature of assay [14]: Cytotoxicity against human LXFL 1121L cells after 4 days by modified propidium iodide staining-based fluorescence assay. The conditions noted are these: 96 h. In a few lines: as §1
Assay [15] is described as follows: Cytotoxicity against human LXFA 289L cells after 4 days by modified propidium iodide staining-based fluorescence assay. The conditions noted are these: 96 h. In a few lines:
as §1

Another assay relates to PANC-1. The assay is described as follows: Cytotoxicity against human PANC1 cells after 4 days by modified propidium iodide staining-based fluorescence assay. The conditions noted are these: PANC-1, 96 h. In a few lines: as §1
The next assay deals with CWR22R. The assay is described as follows: Cytotoxicity against human 22Rv1 cells after 4 days by modified propidium iodide staining-based fluorescence assay. The conditions noted are these: 22Rv1, 96 h. In a few lines:
as §1

The subject of a further assay is T-24. Description: Cytotoxicity against human T24 cells after 4 days by modified propidium iodide staining-based fluorescence assay. The conditions noted are these: T-24, 96 h. In a few lines: as §1
A short description of assay [16]: Cytotoxicity against human BXF 1218L cells after 4 days by modified propidium iodide staining-based fluorescence assay. The conditions noted are these: 96 h. In a few lines:
as §1

A short description of assay [17]: Cytotoxicity against human PC3M cells after 4 days by modified propidium iodide staining-based fluorescence assay. The conditions noted are these: PC-3M, 96 h. In a few lines:
as §1

The subject of another assay is P388. The assay is described as follows: Cytotoxicity against mouse P388 cells.

A word on the IC50: it is the point on the concentration scale where inhibition reaches its midpoint. High values mean weaker potency in that assay, low ones greater potency in that assay. As to `Cn1cc(-c2cc(-c3cn(C)c4ccccc34)on2)c2ccccc21`, the IC50 worked out at 11.5 µg/mL (≈ 35.1 µM) in [1]; 21.5 µg/mL (≈ 65.7 µM) in the assay with MCF7; 5.1 µg/mL (≈ 15.6 µM) in the assay on A549; 11.1 µg/mL (≈ 33.9 µM) in the assay with OVCAR-3; 37.8 µg/mL (≈ 115 µM) in [2]; 29.5 µg/mL (≈ 90.1 µM) in the assay on HCT-116. Besides, the half-maximal inhibitory concentration (IC50) in the assay with SF-268 turned out to be 24.6 µg/mL (≈ 75.1 µM); in assay [3] it was 4.8 µg/mL (≈ 14.7 µM); in [4] it was 13.3 µg/mL (≈ 40.6 µM); in assay [5], 38.7 µg/mL (≈ 118 µM); in the assay with HT-29, 32.7 µg/mL (≈ 99.9 µM); in the assay on NCI-H460 it was 18.4 µg/mL (≈ 56.2 µM). The IC50 worked out at 14.9 µg/mL (≈ 45.5 µM) in assay [6]; 24.1 µg/mL (≈ 73.6 µM) in assay [7]; 29.3 µg/mL (≈ 89.5 µM) in assay [8]; 18.3 µg/mL (≈ 55.9 µM) in the assay with DU-145; 28.8 µg/mL (≈ 88 µM) in [9]; 4.2 µg/mL (≈ 12.8 µM) in assay [10]. The IC50 came out at 24.2 µg/mL (≈ 73.9 µM) in assay [11]; 7.2 µg/mL (≈ 22 µM) in assay [12]; 11.5 µg/mL (≈ 35.1 µM) in the assay with LNCaP; 29.9 µg/mL (≈ 91.3 µM) in assay [13]; 21 µg/mL (≈ 64.1 µM) in [14]; 18.7 µg/mL (≈ 57.1 µM) in assay [15]. In addition, the concentration for half-maximal inhibition (IC50) was found to be 8.8 µg/mL (≈ 26.9 µM) in the assay with PANC-1; 14.1 µg/mL (≈ 43.1 µM) in the assay on CWR22R; 40.6 µg/mL (≈ 124 µM) in the assay on T-24; 20 µg/mL (≈ 61.1 µM) in [16]; 28.1 µg/mL (≈ 85.8 µM) in assay [17].
For the compound `Cn1c(-c2cn(C)c3cc(Br)ccc23)cnc1-c1cn(C)c2cc(Br)ccc12` [N-METHYL NORTOPSENTIN A], the midpoint of inhibition in the assay on P388, the IC50, lay at 800 nM.
